Measurements from ChEMBL document CHEMBL1148035, “Isolation of bioactive and other oxoaporphine alkaloids from two annonaceous plants, Xylopia aethiopica and Miliusa cf. banacea” (J Nat Prod, 1994).

Experiments:
Saccharomyces cerevisiae [1] = assay: DNA damaging activity against rad 52 DNA repair gene deficient Saccharomyces cerevisiae mutant assessed as drug level required to produce 12 mm zone of inhibition after 48 hrs; type: functional
In short: (§1)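 Yeast agar-well diffusion assay: test material in a 100 μl well, incubated 48 h at 37°. IC12 is the concentration in μg/ml giving a 12 mm diameter zone of inhibition around the well. Reported values are averages of 2 or 3 determinations.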

Saccharomyces cerevisiae [2] = assay: DNA damaging activity against rad 52 DNA repair gene/topoisomerase 1 deficient Saccharomyces cerevisiae mutant assessed as drug level required to produce 12 mm zone of inhibition well after 48 hrs; type: functional; in short: as §1
[3] = molecular target: DNA topoisomerase 2-alpha (Homo sapiens, UniProt P11388); assay: Inhibition of DNA topoisomerase 2 assessed as bacteriophage P4 DNA unknotting after 30 mins
DNA topoisomerase 2-alpha, sequence (P11388 whole entry): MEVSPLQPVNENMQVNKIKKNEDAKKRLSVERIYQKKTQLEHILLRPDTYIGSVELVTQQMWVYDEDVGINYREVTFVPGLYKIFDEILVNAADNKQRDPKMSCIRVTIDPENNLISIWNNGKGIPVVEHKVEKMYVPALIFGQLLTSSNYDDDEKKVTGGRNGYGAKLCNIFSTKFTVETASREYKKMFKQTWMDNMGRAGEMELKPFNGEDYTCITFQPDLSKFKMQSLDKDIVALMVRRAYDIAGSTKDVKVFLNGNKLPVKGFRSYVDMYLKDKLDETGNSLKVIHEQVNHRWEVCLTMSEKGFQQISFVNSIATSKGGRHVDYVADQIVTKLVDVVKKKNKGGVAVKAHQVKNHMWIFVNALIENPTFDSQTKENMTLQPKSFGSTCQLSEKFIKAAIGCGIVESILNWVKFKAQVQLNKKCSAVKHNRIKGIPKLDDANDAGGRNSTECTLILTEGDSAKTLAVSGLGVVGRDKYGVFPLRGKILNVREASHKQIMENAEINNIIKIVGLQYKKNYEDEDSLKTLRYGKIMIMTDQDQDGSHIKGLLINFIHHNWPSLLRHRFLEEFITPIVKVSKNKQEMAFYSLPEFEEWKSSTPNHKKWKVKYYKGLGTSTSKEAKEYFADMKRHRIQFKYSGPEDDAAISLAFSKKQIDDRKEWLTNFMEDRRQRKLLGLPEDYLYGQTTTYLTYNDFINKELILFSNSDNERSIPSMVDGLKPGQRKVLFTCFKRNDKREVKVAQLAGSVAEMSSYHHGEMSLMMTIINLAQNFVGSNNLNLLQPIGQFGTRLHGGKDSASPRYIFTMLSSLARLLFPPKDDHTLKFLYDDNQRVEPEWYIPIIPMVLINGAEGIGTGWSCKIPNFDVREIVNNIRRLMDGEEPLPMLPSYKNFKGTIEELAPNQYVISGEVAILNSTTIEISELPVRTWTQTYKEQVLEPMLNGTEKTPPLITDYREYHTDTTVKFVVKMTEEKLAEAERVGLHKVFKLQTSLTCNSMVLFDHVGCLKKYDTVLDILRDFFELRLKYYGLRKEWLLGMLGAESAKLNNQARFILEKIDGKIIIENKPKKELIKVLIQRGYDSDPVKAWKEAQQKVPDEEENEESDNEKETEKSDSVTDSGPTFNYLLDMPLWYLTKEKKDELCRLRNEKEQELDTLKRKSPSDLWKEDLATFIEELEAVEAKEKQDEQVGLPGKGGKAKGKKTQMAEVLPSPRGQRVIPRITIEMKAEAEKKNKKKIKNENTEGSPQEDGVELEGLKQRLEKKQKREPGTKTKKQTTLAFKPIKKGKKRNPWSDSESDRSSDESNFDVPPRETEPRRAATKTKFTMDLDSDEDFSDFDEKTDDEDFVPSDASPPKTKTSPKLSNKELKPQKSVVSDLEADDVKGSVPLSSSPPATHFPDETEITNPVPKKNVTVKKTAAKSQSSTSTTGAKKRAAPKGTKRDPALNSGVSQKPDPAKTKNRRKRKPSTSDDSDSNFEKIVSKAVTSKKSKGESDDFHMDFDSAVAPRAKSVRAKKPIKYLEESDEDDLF

Saccharomyces cerevisiae [4] = assay: DNA damaging activity against rad 6 DNA repair gene deficient Saccharomyces cerevisiae mutant assessed as drug level required to produce 12 mm zone of inhibition well after 48 hrs; type: functional; in short: as §1
Saccharomyces cerevisiae [5] = assay: DNA damaging activity against wild type Saccharomyces cerevisiae expressing rad DNA repair gene assessed as drug level required to produce 12 mm zone of inhibition after 48 hrs; type: functional; in short: as §1
Saccharomyces cerevisiae [6] = assay: Antifungal activity against rad 6 DNA repair gene deficient Saccharomyces cerevisiae mutant at 500 ug/ml; type: functional; conditions: read-out: IZ
In short: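 Yeast well-diffusion assay against the rad 6 DNA-repair-deficient Saccharomyces cerevisiae strain. Sample is applied at the stated concentration (μg/ml) to a 100 μl well. Plates are incubated 48 h at 37°. Read-out is the diameter of the zone of inhibition, in mm.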

| Structure (SMILES) | Activity (Saccharomyces cerevisiae [1]) | Activity (Saccharomyces cerevisiae [2]) | IC50 [3] | Activity (Saccharomyces cerevisiae [4]) | Activity (Saccharomyces cerevisiae [5]) | zone of inhibition at 500 µg/mL (Saccharomyces cerevisiae [6]) |
| --- | --- | --- | --- | --- | --- | --- |
| COc1ccc2c(c1)-c1c3c(cc4ccnc(c14)C2=O)OCO3 | 214 µg/mL | 113 µg/mL | 81.9 µM | – | – | – |
| O=C1c2ccc(O)cc2-c2c3c(cc4ccnc1c24)OCO3 | 295 µg/mL | 72 µg/mL | 42.9 µM | – | – | – |
| CC[C@@]1(O)C(=O)OCc2c1cc1n(c2=O)Cc2cc3ccccc3nc2-1 [CAMPTOTHECIN] | 0.6 µg/mL | >20 µg/mL | – | 8.7 µg/mL | – | – |
| COc1c(OC)c2c3c(nccc3c1OC)C(=O)c1ccccc1-2 [HOMOMOSCHATOLINE] | >500 µg/mL | >500 µg/mL | – | >500 µg/mL | – | – |
| O=C1c2ccccc2-c2c3c(cc4ccnc1c24)OCO3 [LIRIODENINE] | 16.7 µg/mL | – | – | – | 500 µg/mL | 15 mm |
| COc1cc2ccnc3c2c(c1OC)-c1ccccc1C3=O [LYSICAMINE] | 300 µg/mL | 390 µg/mL | – | >500 µg/mL | – | – |
| COc1cc2c(cc1OC)-c1c(OC)c(OC)cc3ccnc(c13)C2=O [OXOGLAUCINE] | >500 µg/mL | >500 µg/mL | – | >500 µg/mL | >500 µg/mL | – |
| COc1c(OC)c2c3c(nccc3c1OC)C(=O)c1cc3c(cc1-2)OCO3 [OXOPHOEBINE] | 6.4 µg/mL | 2.6 µg/mL | – | 4.7 µg/mL | >500 µg/mL | – |
| COC1=C(N)C(=O)c2nc(-c3nc(C(=O)O)c(C)c(-c4ccc(OC)c(OC)c4O)c3N)ccc2C1=O [STREPTONIGRIN] | 0.4 µg/mL | <0.4 µg/mL | – | 2.4 µg/mL | – | – |
